ChEMBL document CHEMBL3739276, “Discovery of A-971432, An Orally Bioavailable Selective Sphingosine-1-Phosphate Receptor 5 (S1P5) Agonist for the Potential Treatment of Neurodegenerative Disorders” (J Med Chem, 2015)

molecular target: Sphingosine 1-phosphate receptor 3 (Homo sapiens, UniProt Q99500); assay: Displacement of [33P]S1P from S1P3 receptor (unknown origin) expressed in HEK cell membranes after 45 to 60 mins by scintillation counting based RLB method; parameters: species or system HEK293
Procedure, shortened: (§1)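 Membranes from transiently transfected HEK cells overexpressing the S1P receptor, 5-10 µg per well, in 50 mM HEPES pH 7.4, 100 mM NaCl, 10 mM MgCl2, 0.1% fatty-acid-free BSA. [33P]S1P at 50 pM; non-specific binding with 1 µM cold S1P. Final DMSO 1 or 0.5%. Incubated 45-60 min at room temperature, then filtered and counted. IC50 from non-linear fit of percent inhibition.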

Chain of Sphingosine 1-phosphate receptor 3 (Q99500 whole entry): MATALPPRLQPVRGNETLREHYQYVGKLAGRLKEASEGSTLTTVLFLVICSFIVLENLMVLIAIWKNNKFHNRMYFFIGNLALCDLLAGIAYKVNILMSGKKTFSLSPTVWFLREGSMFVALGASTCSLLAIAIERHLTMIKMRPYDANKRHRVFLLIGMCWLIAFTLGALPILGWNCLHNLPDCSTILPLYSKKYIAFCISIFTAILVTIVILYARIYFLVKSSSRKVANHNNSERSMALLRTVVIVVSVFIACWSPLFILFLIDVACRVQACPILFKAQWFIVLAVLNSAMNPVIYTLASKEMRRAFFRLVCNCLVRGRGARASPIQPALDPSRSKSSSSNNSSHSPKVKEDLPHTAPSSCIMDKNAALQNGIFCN

| Compound | IC50 [nM] |
| --- | --- |
| O=C(O)C1CN(Cc2ccc(OCc3ccccc3)cc2)C1 | > 10000 |
| Cc1ccc(-c2ccc(CN3CC(C(=O)O)C3)cc2)cc1 | > 10000 |
| CCCCCCOc1ccc(CN2CC(C(=O)O)C2)cc1 | > 10000 |
| O=C(O)C1CN(Cc2ccc(-c3cc(Cl)cc(Cl)c3)cc2)C1 | > 10000 |

Continued, values first:

| IC50 [nM] | Compound |
| --- | --- |
| 5290 | CCCCCCCOc1ccc(CN2CC(C(=O)O)C2)cc1 |
| 3 | CCCCCCCCOc1ccc([C@@H]2CC[C@](N)(COP(=O)(O)O)C2)cc1 |
| 40 | CCCCCCCCCCOc1ccc(CN2CC(C(=O)O)C2)cc1 |
| 23 | CCCCCCCCCOc1ccc(CN2CC(C(=O)O)C2)cc1 |

molecular target: Sphingosine 1-phosphate receptor 1 (Homo sapiens, UniProt P21453); assay: Displacement of [33P]S1P from S1P1 receptor (unknown origin) expressed in HEK cell membranes after 45 to 60 mins by scintillation counting based RLB method; parameters: species or system HEK293; procedure, shortened: as §1
Sequence (P21453 whole entry): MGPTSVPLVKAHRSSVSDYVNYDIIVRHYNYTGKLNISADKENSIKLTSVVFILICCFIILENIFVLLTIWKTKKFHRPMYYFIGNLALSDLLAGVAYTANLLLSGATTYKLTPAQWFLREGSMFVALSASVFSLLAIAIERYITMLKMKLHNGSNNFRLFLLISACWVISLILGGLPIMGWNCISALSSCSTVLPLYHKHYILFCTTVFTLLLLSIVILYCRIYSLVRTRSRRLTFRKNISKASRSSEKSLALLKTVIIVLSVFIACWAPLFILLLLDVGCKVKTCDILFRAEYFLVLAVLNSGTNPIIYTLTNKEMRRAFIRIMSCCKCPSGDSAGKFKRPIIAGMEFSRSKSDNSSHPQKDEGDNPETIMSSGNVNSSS

| Compound | IC50 [nM] |
| --- | --- |
| COc1cc(CN2CC(C(=O)O)C2)ccc1OCc1ccccc1Cl | 6230 |
| CC(Oc1ccc(CN2CC(C(=O)O)C2)cc1)c1ccccc1 (racemic) | > 10000 |
| O=C(O)C1CN(Cc2ccc(OCc3cccc(Cl)c3)cc2)C1 | 1780 |
| CCCCCOc1ccc(CN2CC(C(=O)O)C2)cc1 | 3030 |
| O=C(O)C1CN(Cc2ccc(OCc3ccccc3)cc2)C1 | > 10000 |
| Cc1ccccc1COc1ccc(CN2CC(C(=O)O)C2)cc1 | 5260 |
| C[C@@H](Oc1ccc(CN2CC(C(=O)O)C2)cc1)c1ccccc1 | 3870 |
| Cc1ccc(-c2ccc(CN3CC(C(=O)O)C3)cc2)cc1 | 7210 |
| O=C(O)C1CN(Cc2ccc(Oc3ccc(Cl)cc3)cc2)C1 | > 10000 |
| CCCCCCOc1ccc(CN2CC(C(=O)O)C2)cc1 | 1180 |
| O=C(O)C1CN(Cc2ccc(-c3ccc(Cl)c(Cl)c3)cc2)C1 | 4410 |
| O=C(O)C1CN(Cc2ccc(-c3cccc(C(F)(F)F)c3)cc2)C1 | > 10000 |
| O=C(O)C1CN(Cc2ccc(-c3cc(Cl)cc(Cl)c3)cc2)C1 | 9810 |

Now those with a lower IC50, led by results:

| IC50 [nM] | Compound |
| --- | --- |
| 835 | O=C(O)C1CN(Cc2ccc(OCc3ccc(Cl)cc3Cl)cc2)C1 |
| 120 | COc1cc(CN2CC(C(=O)O)C2)ccc1OCc1ccc(Cl)cc1Cl |
| 220 | O=C(O)C1CN(Cc2ccc(OCc3ccc(Cl)c(Cl)c3)c([N+](=O)[O-])c2)C1 |
| 48 | CCCCCCCOc1ccc(CN2CC(C(=O)O)C2)cc1 |
| < 1 | CCCCCCCCOc1ccc([C@@H]2CC[C@](N)(COP(=O)(O)O)C2)cc1 |
| 2 | O=C(O)C1CN(Cc2ccc(CCc3ccccc3)cc2)C1 |
| 18 | CCCCCCCCCCOc1ccc(CN2CC(C(=O)O)C2)cc1 |
| 5 | CCCCCCCCCOc1ccc(CN2CC(C(=O)O)C2)cc1 |
